≈ marks a conversion by molar mass, not a printed value. Where “and” joins values, the source holds several entries; their conditions need not be identical. Equal entries are not always repeated. Where two headings read alike, the source gives them in different places. Where a SMILES comes first, the peptide text is derived from it. Bridges are numbered along the chain shown (N, C = ends). [ ]: non-standard residue; d: D form. The star is where a group is joined. X1 = CC[C@H](C)CCCCC(=O)*; Dab = NCC[C@H](N)C(=O)O
Tests used:
P. aeruginosa [1] = format: cell-based; conditions: Pseudomonas aeruginosa
Outline: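 Extremely drug-resistant clinical isolates from patients with urinary tract infection. Species identification and susceptibility testing were done by microdilution on the automated breakpoint panel for non-fermenting Gram-negative bacteria. Colistin MIC was determined by microdilution in cation-adjusted Mueller-Hinton broth, with isolates scored susceptible at MIC ≤ 2 mg/L per CLSI.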

Acute kidney injury = format: in vivo, human; conditions: for AKI at EOT: F (Failure) / AKI at EOT: I (Injury) / AKI at EOT: R (Risk): among patients with AKI
MDR-GNB = conditions: cited from earlier work
XDR P. aeruginosa [2] = format: cell-based, Pseudomonas aeruginosa
[3] = cited from earlier work
XDR P. aeruginosa [4] = assay: Plasma AUC/MIC, fAUC/MIC of formed colistin and attainment of PK/PD targets; format: in vivo, human
P. aeruginosa [5] = conditions: study performed in Spain; cited from earlier work
XDR P. aeruginosa [6] = format: in vivo, human
[7] = in vivo; cited from earlier work
[8] = CMS ≥ 6 million IU/day (n = 12)
[9] = included patients with clinical failure (n = 2)
[10] = all patients, RIFLE class among patients with AKI

Which MIC (P. aeruginosa [1]) does the source give for `NCC[C@H](O)C(=O)N[C@@H]1C[C@H](N)[C@@H](O[C@H]2O[C@H](CN)[C@@H](O)[C@H](O)[C@H]2O)[C@H](O)[C@H]1O[C@H]1O[C@H](CO)[C@@H](O)[C@H](N)[C@H]1O` [amikacin] here?
Its MIC is 16 µg/mL (≈ 27.3 µM).

For `CC(C)(O/N=C(\C(=O)N[C@@H]1C(=O)N2C(C(=O)[O-])=C(C[n+]3ccccc3)CS[C@H]12)c1csc(N)n1)C(=O)O` [ceftazidime], which MIC (P. aeruginosa [1]) is on record?
The MIC was 16 µg/mL (≈ 29.3 µM).

For `CC[C@H](C)CCCCC(=O)N[C@@H](CCN)C(=O)N[C@H](C(=O)N[C@@H](CCN)C(=O)N[C@H]1CCNC(=O)[C@H]([C@@H](C)O)NC(=O)[C@H](CCN)NC(=O)[C@H](CCN)NC(=O)[C@H](CC(C)C)NC(=O)[C@@H](CC(C)C)NC(=O)[C@H](CCN)NC1=O)[C@@H](C)O` [colistin] (X1-[Dab]T[Dab][Dab][Dab][dL]L[Dab][Dab]T; lactam 4-C), which “Odds ratio (95% CI) of Css for nephrotoxicity at EOT” value (Acute kidney injury; multivariate logistic regression, P = 0.074) is on record?
Its value is 4.36 (0.86–20).

And the “clinical cure rate in patients diagnosed with UTI” value (MDR-GNB; retrospective study, low-dose colistin)?
The value was 83.3%.

What about the MIC50 (XDR P. aeruginosa [2]) of the same compound?
Its MIC50 is 0.5 µg/mL (≈ 0.428 µM).

What about the MIC90 (XDR P. aeruginosa [2]) of the same compound?
Its MIC90 is 2 µg/mL (≈ 1.71 µM).

And the “patients with colistin in urine much higher than in plasma” value ([3]; 11 of 12 patients treated with CMS)?
The value was 91.7%.

What about the “concentrations of formed colistin in urine” value ([3]; 12 patients treated with CMS, maximum) of the same compound?
Its value is “up to 95.4 mg/L”.

And the “concentrations of formed colistin in plasma” value ([3]; 12 patients treated with CMS, median (IQR <0.2–1.4 mg/L))?
The value was 900 ng/mL.

And the half-life ([3]; assumed for reaching steady state)?
The half-life was “approximately 14 h”.

And the “unbound fraction for colistin in human plasma” value ([3]; human plasma)?
Its value is 0.5.

And the “patients with microbiological clearance who had reached an AUC/MIC of 60 mg·h/L” value (XDR P. aeruginosa [4]; 7/19 patients)?
The value was 36.8%.

What about the “patients with pyelonephritis reaching Css,avg above 2.5 mg/L” value (XDR P. aeruginosa [4]; 9 patients diagnosed with pyelonephritis) of the same compound?
The value was “none of them reached a Css,avg above 2.5 mg/L”.

And the “patients with pyelonephritis achieving AUC/MIC > 60 mg·h/L” value (XDR P. aeruginosa [4]; 9 patients diagnosed with pyelonephritis, 1 patient)?
Its value is 11.1%.

What about the “AUC/MIC > 60 mg∙h/L” value (XDR P. aeruginosa [4]; CMS < 3 million IU/day (n = 6)) of the same compound?
Its value is 2 (33.3) n (%).

What about the “AUC/MIC > 60 mg∙h/L” value (XDR P. aeruginosa [4]; CMS ≥ 3 million IU/day (n = 9)) of the same compound?
Its value is 1 (11.1) n (%).

What about the “AUC/MIC > 60 mg∙h/L” value (XDR P. aeruginosa [4]; [8]) of the same compound?
Its value is 5 (41.7) n (%).

And the “AUC/MIC > 60 mg∙h/L” value (XDR P. aeruginosa [4]; CMS ≥ 9 million IU/day (n = 6))?
The value was 3 (50) n (%).

And the “AUC/MIC ≥ 60 mg∙h/L” value (XDR P. aeruginosa [4]; all patients n = 33)?
Its value is 11 (33.3) n (%).

What about the fAUC/MIC (XDR P. aeruginosa [4]; all patients n = 33, unbound fraction 0.5, mean ± standard deviation, SD) of the same compound?
Its fAUC/MIC is 30.2 ± 28.2.

What about the fAUC/MIC (XDR P. aeruginosa [4]; included patients with clinical cure (n = 31), median (interquartile range)) of the same compound?
The fAUC/MIC was 21.5 (5.04–124.8).

And the “Css > 2,5 mg/L” value (XDR P. aeruginosa [4]; [9])?
The value was 1 (50) 1 (50) n (%).

What about the fAUC/MIC (XDR P. aeruginosa [4]; included patients with clinical failure (n = 2), median (interquartile range)) of the same compound?
The fAUC/MIC was 47.4 (7.44–87.4).

And the “Css > 2,5 mg/L” value (XDR P. aeruginosa [4]; patients treated with colistin alone, clinical cure (n=17))?
Its value is 1 (5.9) n (%).

And the fAUC/MIC (XDR P. aeruginosa [4]; patients treated with colistin alone, clinical cure (n=17), median (interquartile range))?
The fAUC/MIC was 16.8 (4.8–81.6).

And the fAUC/MIC (XDR P. aeruginosa [4]; patients with AKI at EOT (n = 10), median (interquartile range))?
Its fAUC/MIC is 48.4 (14.4–124.8).

And the fAUC/MIC (XDR P. aeruginosa [4]; patients without AKI at EOT (n = 23), median (interquartile range))?
Its fAUC/MIC is 13.7 (4.8–58.1).

And the MIC50/90 values (P. aeruginosa [5])?
The MIC50/90 values was 2 µg/mL (≈ 1.71 µM).

What about the “emergence of colistin-resistant isolates” value (XDR P. aeruginosa [6]; during the next 30 days after treatment) of the same compound?
Its value is “no colistin-resistant isolates were detected”.

And the “Css,avg associated with a higher risk of AKI at EOT” value [7]?
Its value is > 2420 ng/mL.

What about the “rate of colistin-associated nephrotoxicity” value [7] of the same compound?
Its value is 40–50%.

Which MIC (P. aeruginosa [1]) does the source give for `C[C@@H](O)[C@H]1C(=O)N2C(C(=O)O)=C(S[C@@H]3CN[C@H](C(=O)N(C)C)C3)[C@H](C)[C@H]12` [meropenem] here?
The MIC was ≥ 8 µg/mL.

What does the source list for Colistimethate sodium [CMS]?
AKI at EOT (Acute kidney injury; CMS < 3 million IU/day (n = 6)): 2 (33.3) n (%); AKI at EOT: F (Failure) (Acute kidney injury; CMS < 3 million IU/day (n = 6)): 0 (0) n (%); AKI at EOT: I (Injury) (Acute kidney injury; CMS < 3 million IU/day (n = 6)): 1 (50) n (%); AKI at EOT: R (Risk) (Acute kidney injury; CMS < 3 million IU/day (n = 6)): 1 (50) n (%); AKI at EOT (Acute kidney injury; CMS ≥ 3 million IU/day (n = 9)): 3 (33.3) n (%); AKI at EOT: F (Failure) (Acute kidney injury; CMS ≥ 3 million IU/day (n = 9)): 1 (33.3) n (%); AKI at EOT: I (Injury) (Acute kidney injury; CMS ≥ 3 million IU/day (n = 9)): 2 (66.6) n (%); AKI at EOT: R (Risk) (Acute kidney injury; CMS ≥ 3 million IU/day (n = 9)): 0 (0) n (%); AKI at EOT (Acute kidney injury; [8]): 4 (33.3) n (%); AKI at EOT: F (Failure) (Acute kidney injury; [8]): 0 (0) n (%); AKI at EOT: I (Injury) (Acute kidney injury; [8]): 3 (75) n (%); AKI at EOT: R (Risk) (Acute kidney injury; [8]): 1 (25) n (%); AKI at EOT (Acute kidney injury; CMS ≥ 9 million IU/day (n = 6)): 1 (16.7) n (%); AKI at EOT: F (Failure) (Acute kidney injury; CMS ≥ 9 million IU/day (n = 6)): 1 (100) n (%); AKI at EOT: I (Injury) (Acute kidney injury; CMS ≥ 9 million IU/day (n = 6)): 0 (0) n (%); AKI at EOT: R (Risk) (Acute kidney injury; CMS ≥ 9 million IU/day (n = 6)): 0 (0) n (%); AKI at the end of treatment (Acute kidney injury; all patients n = 33, RIFLE criteria): 10 (30.3%) n (%) and 10 (30.3) n (%); AKI at the end of treatment: F (Failure) (Acute kidney injury; [10]): 2 (22.2) n (%); AKI at the end of treatment: I (Injury) (Acute kidney injury; [10]): 5 (55.5) n (%); AKI at end of treatment (Acute kidney injury; included patients with clinical cure (n = 31)): 9 (29) n (%); AKI at end of treatment (Acute kidney injury; [9]): 1 (50) n (%); Clinical cure (MDR-GNB; 13 patients with UTI caused by XDR P. aeruginosa): 84.6%; rate of clinical cure in UTI caused by MDR-GNB (MDR-GNB; recent clinical studies): 50 to 92%; CMS dose eliminated in the urine [3]: 60–70%; rate of CMS conversion into colistin ([3]; young volunteers, single dose of 1 million IU (80 mg) CMS): 30%; CMS excreted in urine ([3]; young volunteers, single dose of 1 million IU (80 mg) CMS, on average): 70%; Clinical cure in patients with pyelonephritis (XDR P. aeruginosa [6]; 9 patients diagnosed with pyelonephritis, six (66.7%) on combined therapy): All of them achieved clinical cure; Microbiological clearance (XDR P. aeruginosa [6]; 23 patients with microbiological follow up): 19 (82.6) n (%); Clinical cure (XDR P. aeruginosa [6]; CMS < 3 million IU/day (n = 6)): 6 (100) n (%); Clinical cure (XDR P. aeruginosa [6]; CMS ≥ 3 million IU/day (n = 9)): 8 (88.9) n (%); Clinical cure (XDR P. aeruginosa [6]; [8]): 11 (91.7) n (%); Clinical cure (XDR P. aeruginosa [6]; CMS ≥ 9 million IU/day (n = 6)): 6 (100) n (%); Clinical cure (XDR P. aeruginosa [6]; all patients n = 33 (42.4% on combined antibiotic therapy)): 31 (93.9) n (%)
